# In PubChem BioAssay AID504382 (The Scripps Research Institute Molecular Screening Center, 2011):
# “And” between values parts separate entries of the source, which are not always exact repeats. Identical values can stand only once. About 460 (18%) of roughly 2,500 compounds were called active.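 Rule for the calls: active = mean activation above a cutoff of low control average plus 3 SD from the earlier screen (cut at about 12% in these data); inactive = the rest.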 These entries were drawn from the full list.
# Assay: compound fluorescence interference without thin filaments, confirmation, artefact control for cardiac RTF calcium sensitizer project, biochemical (AID 504382)
# Conditions: IANBD fluorescence interference counterscreen, buffer, EC20 Ca2+; at 7.2 µM; hits give high values; scaled: EC20 calcium 0, EC100 calcium 100
# Summary of the method: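 Medium: MOPS/KCl/MgCl2/EGTA/NTA/DTT buffer, pH 7.2 | Reagent: EC20 calcium, 0.472 mM | Compound dosing: 7.2 µM single dose | Times: 15 min compound exposure at 25 °C | Signal: Fluorescence, 480/540 nm | Measure: Interference relative to controls | Repeats: Triplicate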
row,SMILES,fluorescence artifact activation
1,CCN(CC)c1ccc(/C=c2\sc3nnc(-c4ccccc4Cl)n3c2=O)cc1,13.8% (active)
2,Cc1cc2nc3c(=O)n(CCc4ccccc4)c(=O)[nH]c3nc2cc1N,0.7% (inactive)
3,O=c1[nH][nH]c(C(F)(F)F)c1C=Nc1cccc(Cl)c1,1.19% (inactive)
4,Cn1c(CCNC(=O)c2ccco2)nc2ccccc21,350% (active)
5,Cc1onc(-c2ccccc2Cl)c1C(=O)N(Cc1ccc(N(C)C)cc1)C(C)C,2.44% (inactive)
6,CC1CC(C)(C)NC(=S)N1CCCC(=O)Nc1ccccc1F (centres undefined),0.07% (inactive)
7,O=c1[nH]c(-[n+]2ccccc2)c(/C=N/NC([S-])=Nc2ccccc2)s1,0.03% (inactive)
8,CCc1cccc2cc3c(N)c(C(=O)Nc4ccc(S(=O)(=O)N5CCCC5)cc4)sc3nc12,6.55% (inactive)
9,CCN(CC)c1ccc2cc(-c3nc4ccccc4n3C)c(=O)oc2c1,0.12% (inactive)
10,O=C(CSc1ccc(-c2cccs2)nn1)N1CCCCC1,0.91% (inactive)
11,COc1ccc(/C=C2\SC(=O)N(CCC(=O)N3CCN(C)CC3)C2=O)cc1,-0.03% (inactive)
12,CCCCCCc1cc2cc(-c3nnc(-c4ccccc4)o3)c(=O)oc2cc1O,0.03% (inactive)
13,Cc1csc(NS(=O)(=O)c2cccc([N+](=O)[O-])c2)n1,0.08% (inactive)
14,CC(C)(C)c1cc(NC(=O)c2cccc(S(=O)(=O)N3CCOCC3)c2)no1,7.6% (inactive)
15,CCOC(=O)C1(Cc2cccc(OC)c2)CCCN(Cc2nccn2CC)C1 (centres undefined),0.29% (inactive)
16,COc1ccc(NC(=O)CSc2ccc3c4c(cccc24)C(=O)c2ccccc2-3)cc1,0.08% (inactive)
17,O=C(CC1C(=O)N(c2ccc(Cl)cc2)C(=S)N1CCc1ccncc1)Nc1ccc(F)cc1 (centres undefined),-0.02% (inactive)
18,Cc1onc(-c2ccccc2)c1C(=O)Nc1nc(-c2cc(F)ccc2F)cs1,0.13% (inactive)
19,Oc1[nH]c2ccccc2c1N=Nc1ccccc1F,-0.02% (inactive)
20,CC(C)CSC1=NSC2=NC(=O)/C(=C\c3coc4ccccc4c3=O)C(=N)N12,12.7% (active)

row,SMILES,fluorescence artifact activation
1,O=C(CN1CCc2ccccc2C1)Nc1cc(S(=O)(=O)N2CCOCC2)ccc1N1CCOCC1,0.07% (inactive)
2,CN1C(=O)NC(c2ccccc2[N+](=O)[O-])C2=C1CCCC2=O (centres undefined),0.1% (inactive)
3,Cc1cc(C)n2nc3nc4c(cc3c2n1)CCCC4,28.7% (active)
4,COc1ccc(/C=c2\s/c(=C/C(=O)c3ccc(C)cc3)[nH]c2=O)c(OC)c1,0.16% (inactive)
5,CC1CC(C)CN(CCOCCSc2ccccc2)C1 (centres undefined),28.4% (active)
6,c1ccc(Nc2nc3ccccc3n3cnnc23)cc1,0.03% (inactive)
7,COc1cc2c3nnc(-c4ccc(F)cc4)c-3cn(Cc3cccc(C)c3)c2cc1OC,0.48% (inactive)
8,COC(=O)[C@@H]1C[C@@]2(O)[C@H](O)[C@H](O)[C@H](O)C[C@H]2N1C/C=C/c1ccccc1,2.09% (inactive)
9,NC(N)=NCc1cccc(I)c1,0.57% (inactive)
10,CCOC(=O)c1c(C)oc2c1c(C=NCCO)c(O)c1ccccc12,0.07% (inactive)
11,Cc1cc(C)n(C2CCCCC2OC(=O)CCc2ccccc2)n1 (centres undefined),13% (active)
12,C=CCOc1ccc(CNc2ccc3[nH]c(=O)[nH]c3c2)cc1OCC,5.69% (inactive)
13,CC(C)c1ccc(C2c3[nH]c4ccccc4c3C[C@H]3C(=O)N(c4ccccc4C(=O)N4CCC(C(=O)O)CC4)C(=O)N23)cc1 (some centres undefined),0.07% (inactive)
14,CCOC(=O)N1CCC(Nc2nc3ccccc3nc2NS(=O)(=O)c2ccc(Cl)cc2)CC1,-0.02% (inactive)
15,CCN(c1ccccc1)S(=O)(=O)c1ccc(OC)c(NC(=O)Cn2cnc3c2c(=O)n(C)c(=O)n3C)c1,0.38% (inactive)
16,Cc1onc(-c2c(F)cccc2Cl)c1C(N)=S,6.57% (inactive)
17,CCCN1C(=O)S/C(=C\c2ccc(N3CCOCC3)o2)C1=O,0.73% (inactive)
18,CCN1C(=O)/C(=C/C=C2\N(CC)c3cc(S(=O)(=O)N(C)C)ccc3N2c2ccccc2)SC1=S,0.15% (inactive)
19,CCOc1ccc(N2C(=O)CC(SCc3nc4ccccc4[nH]3)C2=O)cc1 (centres undefined),0.12% (inactive)
20,O=c1c(/C=C(\O)c2ccc(F)cc2)nc2ccccc2n1-c1ccccc1,0.04% (inactive)

row,SMILES,fluorescence artifact activation
1,CN1CCC2(CC1)C1CN(C)CC=C1C(C#N)=C(N)C2(C#N)C#N (centres undefined),-0.05% (inactive) and 6.98% (inactive)
2,CC(=O)n1cc(CO)c2ccccc21,95.5% (active)
3,CCOc1ccc(NC(=O)/C(C#N)=C/c2ccc(N3CCCC3)c(C)c2)cc1,0.06% (inactive)
4,O=C(CN1CCN(c2ccccc2)CC1)Nc1cccc(C(F)(F)F)c1,0.02% (inactive)
5,Nc1c(C(=O)C2CC2)sc2nc(-c3ccccc3)cc(C(F)(F)F)c12,8.48% (inactive)
6,CCN(CC)C(=S)SCC(=O)c1c(C)[nH]c2ccccc12,7.38% (inactive)
7,C/C(=N/NS(=O)(=O)c1ccccc1)c1ccc(NC(=O)C2CC2)cc1,6.01% (inactive)
8,CCOc1ccc(C(C(=O)NC2CCCCC2)N(C(=O)Cc2cccs2)c2ccc(-n3cnnn3)c(OC)c2)cc1 (centres undefined),0.09% (inactive)
9,Clc1ccc(-c2cn3nc4c(nc3n2)CCCC4)cc1,0.71% (inactive)
10,CC(C)(C)NC(=O)[C@@H]1CN(Cc2cccnc2)CCN1C[C@@H](O)C[C@@H](Cc1ccccc1)C(=O)N[C@H]1c2ccccc2C[C@H]1O,54.1% (active)
11,CC(=O)Nc1ccc2nc3c(=O)n(C)c(=O)n(C)c3nc2c1,1.77% (inactive)
12,Cc1noc(C)c1C(=O)Nc1nc2ccccc2s1,38.5% (active)
13,O=[n+]1c2c(n([O-])c3cc(F)c(N4CCCC4)cc31)CCC2,18.6% (active)
14,Cc1ccc(-c2csc(NC(=O)CSc3nc4ccccc4o3)n2)cc1,0.77% (inactive)
15,CCN(CC)C(=O)C1CCC(CNS(=O)(=O)c2cccc3cccnc23)CC1 (centres undefined),-0.02% (inactive)
16,C[C@H](CO)N1C[C@H](C)[C@@H](CN(C)Cc2ccc(Oc3ccccc3)cc2)Oc2c(NC(=O)C3CC3)cccc2C1=O,20.1% (active)
17,COc1cc(/C=C2\SC(=Nc3ccc(Cl)c(C(=O)O)c3)NC2=O)c(Br)c(Br)c1O,17.6% (active)
18,Cc1ccccc1C(=O)c1cccn1CC(=O)NCCCN1CC(C)CC(C)C1 (centres undefined),0.1% (inactive)
19,N=c1oc2c3c4c(cc2cc1C(=O)Nc1ccccc1)CCCN4CCC3,4.85% (inactive)
